One block for each compound: values may come before it.
Assays:
REH = assay: Cytotoxicity against human REH cells assessed as reduction in cell viability […] by Alamar Blue assay; assay type: functional, cell-based
[1] = biological target: T1, UDP-glucuronosyltransferase 1A1 (Rattus norvegicus, UniProt Q64550); assay: Inhibition of UGT1A in rat hepatocytes preincubated for 2 mins followed by UDPGA addition measured after 45 mins by HPLC analysis; assay type: ADME, cell-based
T1 sequence (Q64550 whole entry): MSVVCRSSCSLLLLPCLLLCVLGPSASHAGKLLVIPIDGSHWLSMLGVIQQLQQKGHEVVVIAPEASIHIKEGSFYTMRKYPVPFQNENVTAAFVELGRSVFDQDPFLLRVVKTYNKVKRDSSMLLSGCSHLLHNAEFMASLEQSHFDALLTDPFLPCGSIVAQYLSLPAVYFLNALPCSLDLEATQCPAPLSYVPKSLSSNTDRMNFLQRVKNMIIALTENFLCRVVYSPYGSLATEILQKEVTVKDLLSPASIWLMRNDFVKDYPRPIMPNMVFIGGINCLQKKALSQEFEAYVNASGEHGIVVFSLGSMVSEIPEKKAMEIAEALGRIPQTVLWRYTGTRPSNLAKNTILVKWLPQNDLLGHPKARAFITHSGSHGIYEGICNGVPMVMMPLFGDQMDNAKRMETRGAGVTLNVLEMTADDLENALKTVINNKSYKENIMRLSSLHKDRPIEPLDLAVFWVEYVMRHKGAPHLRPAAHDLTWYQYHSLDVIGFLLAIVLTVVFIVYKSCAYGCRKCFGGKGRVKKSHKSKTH
In short: (§1)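 Rat liver microsomes (100 µg protein/mL) were used, with alamethicin 22 µg/mL, bilirubin 10 µM and MgCl2 0.88 mM in 50 mM potassium phosphate pH 7.4, at 37 °C with shaking under minimal light. Purine or no-purine control was preincubated 2 min before UDPGA (3.5 mM) started the reaction. Reactions were stopped with ice-cold methanol containing 200 mM ascorbic acid and centrifuged. Unconjugated bilirubin and mono- and diglucuronides were quantified by gradient HPLC against bilirubin calibration curves over a 45-min time course.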

[2] = biological target: T2, UDP-glucose 6-dehydrogenase (Rattus norvegicus, UniProt O70199); assay: Inhibition of UDPGDH in rat hepatocytes after 20 to 120 secs by UV/Vis spectrophotometric analysis; assay type: cell-based
T2 sequence (O70199 whole entry): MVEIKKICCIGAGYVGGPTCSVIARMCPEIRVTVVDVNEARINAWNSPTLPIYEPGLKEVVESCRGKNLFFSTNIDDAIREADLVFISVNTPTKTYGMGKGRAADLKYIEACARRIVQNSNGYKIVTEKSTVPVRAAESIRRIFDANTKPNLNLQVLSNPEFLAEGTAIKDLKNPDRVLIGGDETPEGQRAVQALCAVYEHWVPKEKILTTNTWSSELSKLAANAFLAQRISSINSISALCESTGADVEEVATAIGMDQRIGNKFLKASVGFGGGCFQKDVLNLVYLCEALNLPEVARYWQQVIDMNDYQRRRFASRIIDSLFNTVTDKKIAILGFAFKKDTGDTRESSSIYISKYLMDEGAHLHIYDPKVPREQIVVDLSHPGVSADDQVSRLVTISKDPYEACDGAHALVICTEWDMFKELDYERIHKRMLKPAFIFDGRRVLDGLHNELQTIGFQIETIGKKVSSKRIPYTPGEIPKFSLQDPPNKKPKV
In short: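 Purified UDPGDH (0.1 unit/mL) was assayed spectrophotometrically at 340 nm and 25 °C in 150 mM Gly-Gly with saturating 3 mM NAD+. UDPG was varied (0.1, 0.05, 0.025, 0.02 mM) at several inhibitor concentrations. After 2 min thermal equilibration, the initial absorbance-versus-time rate was recorded. Runs were in triplicate; averaged slopes were plotted to derive inhibition values.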

[3] = biological target: T2, UDP-glucose 6-dehydrogenase; assay: Inhibition of UDPGDH in rat hepatocytes assessed as decrease in bilirubin diglucuronide level at 10 uM after 45 mins in presence of UDPGA by HPLC analysis; assay type: cell-based; conditions: 0.75 h; in short: as §1
[4] = biological target: T3, UDPGDH (UDP-glucose 6-dehydrogenase) (Rattus norvegicus, UniProt O70199); assay: Inhibition of UDPGDH in rat hepatocytes assessed as decrease in bilirubin diglucuronide level at 5 uM preincubated for 2 mins followed by UDPGA addition measured after 45 mins by HPLC analysis relative to control; assay type: cell-based; conditions: probe bilirubin (readout: bilirubin diglucuronide level); in short: as §1
T3 sequence (O70199 whole entry): T2 sequence (O70199 whole entry)

[5] = biological target: T2, UDP-glucose 6-dehydrogenase; assay: Inhibition of UDPGDH in rat hepatocytes assessed as decrease in bilirubin monoglucuronide level at 10 uM preincubated for 2 mins followed by UDPGA addition measured after 45 mins in presence of regorafenib by HPLC analysis; assay type: cell-based; conditions: 0.75 h
[6] = biological target: T3, UDPGDH (UDP-glucose 6-dehydrogenase); assay: Inhibition of UDPGDH in rat hepatocytes assessed as decrease in bilirubin diglucuronide level at 10 uM preincubated for 2 mins followed by UDPGA addition measured after 45 mins by HPLC analysis relative to control; assay type: cell-based; conditions: probe bilirubin (readout: bilirubin diglucuronide level); in short: as §1
[7] = biological target: T1, UDP-glucuronosyltransferase 1A1; assay: Inhibition of UGT1A in rat hepatocytes assessed as decrease in bilirubin monoglucuronide level at 75 uM preincubated for 2 mins followed by UDPGA addition measured after 45 mins by HPLC analysis; assay type: ADME, cell-based; conditions: 0.75 h; in short: as §1
[8] = biological target: T2, UDP-glucose 6-dehydrogenase; assay: Inhibition of UDPGDH in rat hepatocytes assessed as decrease in bilirubin diglucuronide level at 5 to 10 uM preincubated for 2 mins followed by UDPGA addition measured after 45 mins by HPLC analysis; assay type: cell-based; conditions: 0.75 h; in short: as §1
[9] = biological target: T3, UDPGDH (UDP-glucose 6-dehydrogenase); assay: Inhibition of UDPGDH in rat hepatocytes assessed as decrease in bilirubin monoglucuronide level at 5 uM preincubated for 2 mins followed by UDPGA addition measured after 45 mins by HPLC analysis relative to control; assay type: cell-based; conditions: probe bilirubin (readout: bilirubin monoglucuronide level); in short: as §1
[10] = biological target: T1, UDP-glucuronosyltransferase 1A1; assay: Inhibition of UGT1A in rat hepatocytes assessed as increase in unconjugated bilirubin level at 75 uM preincubated for 2 mins followed by UDPGA addition measured after 45 mins by HPLC analysis; assay type: ADME, cell-based; conditions: 0.75 h; in short: as §1
[11] = biological target: T1, UDP-glucuronosyltransferase 1A1; assay: Inhibition of UGT1A in rat hepatocytes assessed as decrease in bilirubin diglucuronide level at 75 uM preincubated for 2 mins followed by UDPGA addition measured after 45 mins by HPLC analysis; assay type: ADME, cell-based; conditions: 0.75 h; in short: as §1
[12] = biological target: T2, UDP-glucose 6-dehydrogenase; assay: Inhibition of UDPGDH in rat hepatocytes assessed as increase in unconjugated bilirubin level at 5 uM preincubated for 2 mins followed by UDPGA addition measured after 45 mins by HPLC analysis relative to control; assay type: cell-based; design: scale not given: the % may be the effect or the level left; conditions: 0.75 h; in short: as §1
[13] = biological target: T2, UDP-glucose 6-dehydrogenase; assay: Inhibition of UDPGDH in rat hepatocytes assessed as increase in unconjugated bilirubin level at 10 uM preincubated for 2 mins followed by UDPGA addition measured after 45 mins by HPLC analysis relative to control; assay type: cell-based; design: scale not given: the % may be the effect or the level left; conditions: 0.75 h; in short: as §1
[14] = biological target: T3, UDPGDH (UDP-glucose 6-dehydrogenase); assay: Inhibition of UDPGDH in rat hepatocytes assessed as decrease in bilirubin monoglucuronide level at 10 uM preincubated for 2 mins followed by UDPGA addition measured after 45 mins by HPLC analysis relative to control; assay type: cell-based; conditions: probe bilirubin (readout: bilirubin monoglucuronide level); in short: as §1
[15] = biological target: T2, UDP-glucose 6-dehydrogenase; assay: Inhibition of UDPGDH in rat hepatocytes assessed as decrease in bilirubin diglucuronide level at 10 uM preincubated for 2 mins followed by UDPGA addition measured after 45 mins in presence of regorafenib by HPLC analysis; assay type: cell-based; conditions: 0.75 h
[16] = biological target: T3, UDPGDH (UDP-glucose 6-dehydrogenase); assay: Inhibition of UDPGDH in rat hepatocytes assessed as decrease in bilirubin monoglucuronide level at 50 uM preincubated for 2 mins followed by UDPGA addition measured after 45 mins by HPLC analysis relative to control; assay type: cell-based; conditions: probe bilirubin (readout: bilirubin monoglucuronide level); in short: as §1
[17] = biological target: T3, UDPGDH (UDP-glucose 6-dehydrogenase); assay: Inhibition of UDPGDH in rat hepatocytes assessed as decrease in bilirubin monoglucuronide level at 25 uM preincubated for 2 mins followed by UDPGA addition measured after 45 mins by HPLC analysis relative to control; assay type: cell-based; conditions: probe bilirubin (readout: bilirubin monoglucuronide level); in short: as §1
[18] = biological target: T3, UDPGDH (UDP-glucose 6-dehydrogenase); assay: Inhibition of UDPGDH in rat hepatocytes assessed as decrease in bilirubin diglucuronide level at 50 uM preincubated for 2 mins followed by UDPGA addition measured after 45 mins by HPLC analysis relative to control; assay type: cell-based; conditions: probe bilirubin (readout: bilirubin diglucuronide level); in short: as §1
[19] = biological target: T3, UDPGDH (UDP-glucose 6-dehydrogenase); assay: Inhibition of UDPGDH in rat hepatocytes assessed as decrease in bilirubin diglucuronide level at 25 uM preincubated for 2 mins followed by UDPGA addition measured after 45 mins by HPLC analysis relative to control; assay type: cell-based; conditions: probe bilirubin (readout: bilirubin diglucuronide level); in short: as §1
[20] = biological target: T3, UDPGDH (UDP-glucose 6-dehydrogenase); assay: Inhibition of UDPGDH in rat hepatocytes assessed as increase in unconjugated bilirubin level at 25 uM preincubated for 2 mins followed by UDPGA addition measured after 45 mins by HPLC analysis relative to control; assay type: cell-based; conditions: probe bilirubin (readout: unconjugated bilirubin level); in short: as §1
[21] = biological target: T1, UDP-glucuronosyltransferase 1A1; assay: Inhibition of UGT1A in rat hepatocytes assessed as decrease in bilirubin monoglucuronide level at 10 uM after 45 mins in presence of UDPGA by HPLC analysis; assay type: ADME, cell-based; conditions: 0.75 h; in short: as §1
[22] = biological target: T4, UGT1A (UDP-glucuronosyltransferase 1A1) (Rattus norvegicus, UniProt Q64550); assay: Inhibition of UGT1A in rat hepatocytes assessed as decrease in bilirubin diglucuronide level at 10 uM preincubated for 2 mins followed by UDPGA addition measured after 45 mins by HPLC analysis relative to control; assay type: ADME, cell-based; conditions: probe bilirubin (readout: bilirubin diglucuronide level); in short: as §1
T4 sequence (Q64550 whole entry): T1 sequence (Q64550 whole entry)

[23] = biological target: T4, UGT1A (UDP-glucuronosyltransferase 1A1); assay: Inhibition of UGT1A in rat hepatocytes assessed as decrease in bilirubin monoglucuronide level at 10 uM preincubated for 2 mins followed by UDPGA addition measured after 45 mins by HPLC analysis relative to control; assay type: ADME, cell-based; conditions: probe bilirubin (readout: bilirubin monoglucuronide level); in short: as §1
[24] = biological target: T1, UDP-glucuronosyltransferase 1A1; assay: Inhibition of UGT1A in rat hepatocytes assessed as decrease in bilirubin diglucuronide level at 10 uM after 45 mins in presence of UDPGA by HPLC analysis; assay type: ADME, cell-based; conditions: 0.75 h; in short: as §1

SMILES: O=c1[nH]c(=S)c2nc[nH]c2[nH]1
IC50 (REH): > 10 µM
Ki [1]: > 100 µM
Ki [2]: 54 µM

SMILES: O=c1[nH]c(=S)c2[nH]c(=O)[nH]c2[nH]1
inhibition (INH) [3]: Not Active
inhibition at 0.75 h, 5 µM [4]: 76%
inhibition (INH) [5]: Active
inhibition at 0.75 h, 10 µM [6]: 86%
inhibition (INH) [7]: Not Active
inhibition (INH) [8]: Active
inhibition at 0.75 h, 5 µM [9]: 71%
IC50 (REH): > 10 µM
Ki [1]: > 100 µM
inhibition (INH) [10]: Not Active
inhibition (INH) [11]: Not Active
Activity [12]: 31%
Activity [13]: 42%
Ki [2]: 7 µM
inhibition at 0.75 h, 10 µM [14]: 81%
inhibition (INH) [15]: Active

SMILES: Oc1nc2c(S)ncnc2[nH]1
IC50 (REH): 9.91 µM
Ki [1]: > 100 µM
Ki [2]: 14 µM

SMILES: COc1cccc2c1C(=O)c1c(O)c3c(c(O)c1C2=O)C[C@@](O)(C(=O)CO)C[C@@H]3O[C@H]1C[C@H](N)[C@H](O)[C@H](C)O1 [DOXORUBICIN]
IC50 (REH): 0.285 µM

SMILES: Sc1ncnc2nc[nH]c12 [MERCAPTOPURINE ANHYDROUS]
inhibition at 0.75 h, 50 µM [16]: 28%
inhibition at 0.75 h, 25 µM [17]: 19%
inhibition (INH) [7]: Not Active
inhibition at 0.75 h, 50 µM [18]: 26%
inhibition (INH) [8]: Active
IC50 (REH): 2.94 µM
Ki [1]: > 100 µM
inhibition (INH) [10]: Not Active
inhibition (INH) [11]: Not Active
Ki [2]: 288 µM
inhibition at 0.75 h, 25 µM [19]: 12%
inhibition at 0.75 h, 25 µM [20]: 19%

SMILES: CNC(=O)c1cc(Oc2ccc(NC(=O)Nc3ccc(Cl)c(C(F)(F)F)c3)c(F)c2)ccn1 [REGORAFENIB]
inhibition (INH) [21]: Active
inhibition at 0.75 h, 10 µM [22]: 96%
inhibition at 0.75 h, 10 µM [23]: 89%
inhibition (INH) [24]: Active

The remaining compounds from weak to strong by Ki [2], led by results:

Ki [2]: 215 µM
SMILES: Fc1nc2c(S)ncnc2[nH]1
IC50 (REH): 4.71 µM

Ki [2]: 192 µM
SMILES: Sc1ncnc2[nH]c(Br)nc12
IC50 (REH): 9.54 µM

Ki [2]: 163 µM
SMILES: Sc1ncnc2[nH]c(Cl)nc12
IC50 (REH): 3.95 µM

Source: ChEMBL document CHEMBL4316581, “Efforts in redesigning the antileukemic drug 6-thiopurine: decreasing toxic side effects while maintaining efficacy” (Medchemcomm, 2019)
